Results: ChEMBL document CHEMBL5226322, “Harnessing the Role of HDAC6 in Idiopathic Pulmonary Fibrosis: Design, Synthesis, Structural Analysis, and Biological Evaluation of Potent Inhibitors” (J Med Chem, 2021)
≈ marks a conversion by molar mass, not a printed value. Calls of active or inactive are those of the source. The calls are words filed in the database; no cut-off is given here.

Experiments:
[1] = Solubility of the compound at pH 3 PBS buffer incubated for 24 hrs by HPLC-UV analysis; assay type: physicochemical; conditions: pH 3, 24 h
How it was run: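 Compound from 10 mM DMSO stock diluted to 250 μM (2.5% DMSO), either in 50 mM acetic acid (pH 3.0) or in 50 mM aqueous PBS (pH 7.4). Shaken 24 h at 25 °C, PTFE-filtered and diluted 1:2. Quantified by RP-18 HPLC-UV at 254 nm against a 250 μM standard in MeCN/water. Run in triplicate and averaged.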

[2] = target: T1, Protein deacetylase HDAC6 (Homo sapiens, UniProt Q9UBN7); experiment: Inhibition of human recombinant HDAC6 using ZMAL (Z-(Ac)Lys-AMC) as fluorogenic substrate incubated for 120 mins by microplate reader assay
T1 sequence (Q9UBN7 whole entry): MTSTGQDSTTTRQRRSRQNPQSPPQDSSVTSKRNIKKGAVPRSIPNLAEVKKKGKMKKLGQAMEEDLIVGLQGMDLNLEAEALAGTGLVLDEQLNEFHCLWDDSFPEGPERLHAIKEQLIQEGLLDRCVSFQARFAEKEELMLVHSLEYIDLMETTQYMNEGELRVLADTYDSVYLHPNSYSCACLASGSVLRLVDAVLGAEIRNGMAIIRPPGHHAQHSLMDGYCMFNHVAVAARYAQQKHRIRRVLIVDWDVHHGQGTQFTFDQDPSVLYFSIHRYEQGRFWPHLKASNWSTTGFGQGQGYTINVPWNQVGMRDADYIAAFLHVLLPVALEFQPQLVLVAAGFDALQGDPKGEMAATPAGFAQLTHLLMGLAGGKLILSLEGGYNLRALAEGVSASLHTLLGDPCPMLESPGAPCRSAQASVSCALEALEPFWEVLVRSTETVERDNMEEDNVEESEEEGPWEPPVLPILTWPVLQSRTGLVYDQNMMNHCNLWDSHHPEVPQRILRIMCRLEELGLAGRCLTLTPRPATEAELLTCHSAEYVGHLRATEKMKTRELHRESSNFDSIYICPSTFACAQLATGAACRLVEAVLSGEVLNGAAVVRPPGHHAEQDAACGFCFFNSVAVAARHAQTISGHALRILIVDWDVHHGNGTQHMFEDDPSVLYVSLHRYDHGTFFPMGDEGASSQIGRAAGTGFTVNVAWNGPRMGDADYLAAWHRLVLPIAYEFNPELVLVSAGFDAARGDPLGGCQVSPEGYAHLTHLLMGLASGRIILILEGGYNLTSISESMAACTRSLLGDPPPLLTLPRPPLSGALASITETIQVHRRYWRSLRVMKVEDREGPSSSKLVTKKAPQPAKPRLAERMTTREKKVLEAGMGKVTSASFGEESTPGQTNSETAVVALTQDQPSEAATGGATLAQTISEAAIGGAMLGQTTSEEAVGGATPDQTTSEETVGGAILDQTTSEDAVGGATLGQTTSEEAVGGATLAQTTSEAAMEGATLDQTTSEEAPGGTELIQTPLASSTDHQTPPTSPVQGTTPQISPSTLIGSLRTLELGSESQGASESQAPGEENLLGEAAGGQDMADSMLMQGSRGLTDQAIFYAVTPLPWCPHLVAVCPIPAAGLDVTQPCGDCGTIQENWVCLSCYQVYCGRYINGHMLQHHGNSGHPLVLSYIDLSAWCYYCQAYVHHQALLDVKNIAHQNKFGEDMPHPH

[3] = test system: Airway basal cell; experiment: Inhibition of spheroid count in IPF patient derived human Airway basal cell assessed as reduction in sphere count at 20 to 50 nM incubated for 14 days by Bright-field microscopy analysis; assay type: functional, cell-based; conditions: dose 20-50 nM, time 14.0 day
How it was run: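 Airway basal cells from bronchial brushings of IPF patients, 10⁴ cells in Matrigel on transwell inserts with 1:1 BEGM/DMEM. Treated 14 days (1–50 nM per methods; 0.1–50 nM per legend), medium changed every 7 days.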

[4] = Metabolic stability in human liver microsome assessed as compound remaining at 5 uM in presence of NADPH by HPLC analysis; assay type: ADME; conditions: liver microsomes, read-out: Stability
How it was run: (§1)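 Compound at 5 μM, added in MeCN, incubated at 37 °C in 100 mM phosphate buffer pH 7.4 with 0.5 mg/mL human liver microsomal protein. Reaction started with an NADPH-generating system (2 mM NADPH, glucose-6-phosphate, G6P dehydrogenase, MgCl2). Stopped with MeCN at time points over 0–60 min. Remaining compound measured by RP-18 HPLC-UV at 254 nm, in triplicate. First-order depletion constant k; CLint = k × incubation volume / microsomal protein.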

[5] = target: T2, Histone deacetylase 1 (Homo sapiens, UniProt Q13547); experiment: Inhibition of HDAC1 in human NB-4 cells assessed as increase in acetylation of histone H3 at 5 uM incubated for 30 hrs by western blot analysis; assay type: cell-based
How it was run: (§2)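 Whole lysates (35 μg) and acid-extracted histones (2 μg) run on SDS-PAGE and blotted for acetylated tubulin or acetyl-histone H3; GAPDH or H4 as loading controls.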

[6] = target: T2, Histone deacetylase 1; experiment: Inhibition of human recombinant HDAC1 using ZMAL (Z-(Ac)Lys-AMC) as fluorogenic substrate incubated for 120 mins by microplate reader assay
[7] = target: T2, Histone deacetylase 1; experiment: Inhibition of HDAC1 in human U87 cells assessed as increase in acetylation of histone H3 at 5 uM incubated for 30 hrs by western blot analysis; assay type: cell-based; how it was run: as §2
[8] = Metabolic stability in human liver microsome assessed as intrinsic clearance at 5 uM in presence of NADPH incubated up to 60 mins by HPLC analysis; assay type: ADME; conditions: microsomes, 1 h; how it was run: as §1
[9] = target: T3, Protein deacetylase HDAC6 (Homo sapiens) (UniProt Q9UBN7); experiment: Inhibition of HDAC6 in human NB-4 cells assessed as increase in acetylation of alpha-tubulin at 5 uM incubated for 30 hrs by western blot analysis; assay type: cell-based; how it was run: as §2
T3 sequence (whole entry): T1 sequence (Q9UBN7 whole entry)

[10] = target: T4, Histone deacetylase 8 (Homo sapiens, UniProt Q9BY41); experiment: Inhibition of human recombinant HDAC8 using FLUOR DE LYS fluorometric substrate pre-incubated for 15 mins and followed by substrate addition and measured after 60 mins by microplate reader assay
T4 sequence (Q9BY41 whole entry): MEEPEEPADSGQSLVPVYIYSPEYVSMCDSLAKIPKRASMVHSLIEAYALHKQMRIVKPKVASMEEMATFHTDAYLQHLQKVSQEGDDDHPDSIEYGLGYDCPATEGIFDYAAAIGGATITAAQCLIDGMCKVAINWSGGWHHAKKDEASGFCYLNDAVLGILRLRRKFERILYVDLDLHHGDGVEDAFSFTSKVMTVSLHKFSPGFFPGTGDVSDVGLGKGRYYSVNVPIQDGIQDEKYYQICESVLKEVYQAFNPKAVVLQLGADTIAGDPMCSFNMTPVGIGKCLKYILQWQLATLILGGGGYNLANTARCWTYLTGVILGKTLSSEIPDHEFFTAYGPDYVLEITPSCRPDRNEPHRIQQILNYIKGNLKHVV
How it was run: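 Recombinant human HDAC8 at 0.45 U/reaction with 0.5% DMSO; DMSO-only enzyme served as control. Enzyme preincubated 15 min with compound, then Fluor de Lys substrate added (50 μM final) for 1 h at 30 °C. Quenched with 2 μM TSA in Developer II for a further 1 h at 30 °C. Fluorescence read at ex 370/em 450 nm. IC50 from nonlinear dose-response fit.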

T2 sequence (Q13547 whole entry): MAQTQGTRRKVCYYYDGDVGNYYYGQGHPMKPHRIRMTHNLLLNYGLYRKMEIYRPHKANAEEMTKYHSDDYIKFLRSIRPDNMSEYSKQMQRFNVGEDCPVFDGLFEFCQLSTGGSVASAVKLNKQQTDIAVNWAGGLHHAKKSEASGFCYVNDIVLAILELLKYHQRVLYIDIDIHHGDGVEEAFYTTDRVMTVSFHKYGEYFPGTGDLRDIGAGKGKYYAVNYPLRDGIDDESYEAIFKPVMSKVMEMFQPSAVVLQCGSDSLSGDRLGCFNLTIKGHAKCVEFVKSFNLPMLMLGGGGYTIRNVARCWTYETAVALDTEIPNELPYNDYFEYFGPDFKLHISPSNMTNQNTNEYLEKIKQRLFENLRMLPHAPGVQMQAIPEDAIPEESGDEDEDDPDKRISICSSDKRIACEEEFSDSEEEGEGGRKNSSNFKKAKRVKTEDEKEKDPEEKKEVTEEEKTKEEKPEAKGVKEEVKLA

Compound | solubility [1] [µM] | IC50 [2] [µM] | inhibition [3] | remaining at 5 µM [4] [%] | inhibition [5] | IC50 [6] [µM] | inhibition [7] | CLH [8] [µL/min/mg] | inhibition [9] | IC50 [10] [µM]
CN1CCC2(CC1)c1ccccc1N(Cc1ccc(C(=O)NO)cc1)C2c1ccccc1F (racemic) | 456 (≈ 203 µg/mL) | 0.0285 | Active | 100 | Active | 4.85 | Active | 27.43 | Active | 3.49
CC1(C)c2ccccc2N(Cc2ccc(C(=O)NO)cc2)C1c1cccnc1 (racemic) | 459 (≈ 171 µg/mL) | 0.0419 | Active | 100 | inactive | 5.33 | inactive | 25.46 | Active | 2.17
